Measurements taken from ChEMBL document CHEMBL1124055, “Analogues of [(triethylsilyl)ethynyl]estradiol as potential antifertility agents” (1988).

What was measured:
Format in all cases: functional
Rattus norvegicus [1] = organism: Rattus norvegicus; test: Oral estrogenic potency (E) relative to ethynylestradiol (EE) in rats
Summary of the method: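 Rats given compound orally by gavage once daily for 3 consecutive days; vehicle-only control; 10 animals/group. Autopsy 24 h after last dose; uteri excised, cleaned, blotted and weighed to nearest 0.2 mg. Regression lines for standard (ethynylestradiol) and test compound constructed and compared to derive relative potency.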

Rattus norvegicus [2] = organism: Rattus norvegicus; test: Oral antifertility potency (A) relative to ethynylestradiol (EE) in rats.
Summary of the method: (§1)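 Mated cycling adult female rats (cohabited with males on proestrus night; sperm in vaginal washings) dosed orally by gavage in sesame oil once daily for 7 consecutive days; vehicle control; 10 rats/group. Killed about day 8; uteri examined for presence and condition of conceptuses. Potency from comparison with regression line of standard ethynylestradiol.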

Rattus norvegicus [3] = organism: Rattus norvegicus; test: Oral antifertility potency (A) relative to ethynylestradiol (EE) in rats; summary of the method: as §1

| Structure (SMILES) | Potency (Rattus norvegicus [1]) | Potency (Rattus norvegicus [2]) | Potency (Rattus norvegicus [3]) |
| --- | --- | --- | --- |
| CC[Si](C#C[C@]1(O)CC(OC)[C@H]2[C@@H]3CCc4cc(OC)ccc4[C@H]3CC[C@@]21C)(CC)CC (stereo partly drawn) | 3% | >0.2 mg/kg/day |  |
| CC[Si](C#C[C@]1(O)CC[C@H]2[C@@H]3CCc4cc(O)ccc4[C@H]3CC[C@@]21C)(CC)CC | 37% |  | 600% |
| C#C[C@]1(O)CC[C@H]2[C@@H]3CCc4cc(O)ccc4[C@H]3CC[C@@]21C [ETHINYL ESTRADIOL] | 100% |  | 100% |
| C#C[C@]1(O)CC(OC)[C@H]2[C@@H]3CCc4cc(OC)ccc4[C@H]3CC[C@@]21C (stereo partly drawn) | 0.8% |  | 10% |
| CC[Si](C#C[C@]1(O)CC[C@H]2[C@@H]3[C@H](O)[C@H](O)c4cc(O)ccc4[C@H]3CC[C@@]21C)(CC)CC | 0.6% | >0.5 mg/kg/day |  |
| CC[Si](C#C[C@]1(O)CCC2C3C=Cc4cc(O)ccc4C3CCC21C)(CC)CC (stereo partly drawn) | 2% |  | 200% |
| C#C[C@]1(O)CC[C@H]2[C@@H]3CCc4cc(O)c(C)cc4[C@H]3CC[C@@]21C | 5.5% |  | 40% |
| C#C[C@]1(O)CC[C@H]2[C@@H]3C[C@@H](C)c4cc(O)ccc4[C@H]3CC[C@@]21C | 1.8% | >0.5 mg/kg/day |  |
| CC[Si](C#C[C@]1(O)CC[C@H]2[C@@H]3CCc4cc(OC)ccc4[C@H]3CC[C@@]21C)(CC)CC | 1.8% | >2 mg/kg/day |  |
| C=CCc1c(O)ccc2c1CC[C@@H]1[C@@H]2CC[C@@]2(C)[C@H]1CC[C@@]2(O)C#C[Si](CC)(CC)CC | 0% | >3 mg/kg/day |  |
| C#C[C@]1(O)CC[C@H]2[C@@H]3CCc4ccccc4[C@H]3CC[C@@]21C | 31% |  | 33% |
| C#C[C@]1(O)CC[C@H]2[C@@H]3[C@H](O)[C@H](O)c4cc(O)ccc4[C@H]3CC[C@@]21C | 0.3% | >0.5 mg/kg/day |  |
| CC[Si](C#C[C@]1(O)C(C)C[C@H]2[C@@H]3CCc4cc(O)ccc4[C@H]3CC[C@@]21C)(CC)CC (stereo partly drawn) | 0.2% | >0.8 mg/kg/day |  |
| CC[Si](C#C[C@]1(O)CC[C@H]2[C@@H]3CCc4cc(O)ccc4[C@H]3[C@@H](O)C[C@@]21C)(CC)CC | 14.4% |  | 64% |
| C#C[C@]1(O)CC[C@H]2[C@@H]3CCc4c(ccc(O)c4CC=C)[C@H]3CC[C@@]21C | 0.1% | >2 mg/kg/day |  |
| C#C[C@]1(O)CC[C@H]2[C@@H]3CCc4cc(OC)ccc4[C@H]3CC[C@@]21C [MESTRANOL] | 0.3% | >2 mg/kg/day |  |
| CC[Si](C#C[C@]1(O)CC[C@H]2[C@@H]3C[C@@H](O)c4cc(O)ccc4[C@H]3CC[C@@]21C)(CC)CC | 16% |  | 40% |

| Structure (SMILES) | Potency (Rattus norvegicus [1]) | Potency (Rattus norvegicus [2]) | Potency (Rattus norvegicus [3]) |
| --- | --- | --- | --- |
| CC[Si](C#C[C@]1(O)CC[C@H]2[C@@H]3[C@H](O)Cc4cc(O)ccc4[C@H]3CC[C@@]21C)(CC)CC | 0.3% |  | 20% |
| CCCN(CCC)Cc1cc2c(cc1O)CC[C@@H]1[C@@H]2CC[C@@]2(C)[C@H]1CC[C@@]2(O)C#C[Si](CC)(CC)CC | 0.3% | >1 mg/kg/day |  |
| C#C[C@]1(O)CC[C@H]2[C@@H]3[C@H](O)Cc4cc(O)ccc4[C@H]3CC[C@@]21C | 0.1% |  | 66% |
| CC[Si](C#C[C@]1(O)CCC2=C3C=Cc4cc(O)ccc4C3CCC21C)(CC)CC (stereo partly drawn) | 1% |  | 66% |
| CC[Si](C#C[C@]1(O)CC[C@H]2[C@@H]3C[C@H](O)c4cc(O)ccc4[C@H]3CC[C@@]21C)(CC)CC | 38% |  | 300% |
| CC[Si](C#C[C@]1(O)CC[C@H]2[C@@H]3CCc4cc(O)c(OC)cc4[C@H]3CC[C@@]21C)(CC)CC | 0.06% | >2.8 mg/kg/day |  |
| C#C[C@]1(O)CC[C@H]2[C@@H]3C[C@H](O)c4cc(O)ccc4[C@H]3CC[C@@]21C | 16% | >0.2 mg/kg/day |  |
| C#C[C@]1(O)C(C)C[C@H]2[C@@H]3CCc4cc(O)ccc4[C@H]3CC[C@@]21C (stereo partly drawn) | 0.5% | >2 mg/kg/day |  |
| C#C[C@]1(O)CCC2C3C=Cc4cc(O)ccc4C3CCC21C (stereo partly drawn) | 2% |  | 20% |
| C#C[C@]1(O)CC[C@H]2[C@@H]3CCc4cc(O)c(CN(CCC)CCC)cc4[C@H]3CC[C@@]21C | 1.3% | >2 mg/kg/day |  |
| CC[Si](C#C[C@]1(O)CCCC2C3CCc4cc(O)ccc4C3CCC21C)(CC)CC (stereo partly drawn) | 0.1% | >2 mg/kg/day |  |
| CC[Si](C#C[C@]1(O)CC[C@H]2[C@@H]3C[C@@H](C)c4cc(O)ccc4[C@H]3CC[C@@]21C)(CC)CC | 0.2% |  | 7.5% |
| CC[Si](C#C[C@]1(O)CC[C@H]2[C@@H]3CCc4cc(O)c(C)cc4[C@H]3CC[C@@]21C)(CC)CC | 2.2% |  | 40% |
| C#C[C@]1(O)CCC2c3ccc4cc(O)ccc4c3CCC21C (stereo partly drawn) | 0.6% |  | 10% |
| CC[Si](C#C[C@]1(O)CC[C@H]2[C@@H]3CCc4ccccc4[C@H]3CC[C@@]21C)(CC)CC | 13% |  | 100% |
| C#C[C@]1(O)CC[C@H]2[C@@H]3CCc4cc(O)ccc4[C@H]3[C@@H](O)C[C@@]21C | 0.8% |  | 200% |
| C#C[C@]1(O)CC[C@H]2[C@@H]3CCc4cc(O)c(OC)cc4[C@H]3CC[C@@]21C | 0.3% | >2 mg/kg/day |  |
